ChEMBL document CHEMBL5674883, “The Heterochromatin Landscape in Migrating Cells and the Importance of H3K27me3 for Associated Transcriptome Alterations” (Cells, 2018)

How the values were obtained:
Assay type in all cases: cell-based
[1] = biological target: T1, RNA polymerase II (Mus musculus) (UniProt P08775+Q8CFI7+P97760+A0A3Q4L2S8+Q80UW8+P61219+P62488+Q923G2+P60898+O08740+Q63871+P62876); test: Inhibition of RNA polymerase II in mouse B16-F1 migrating cells assessed as fold change in Arf6-RNA stability at 0.1 mM measured by […] analysis relative to control cells
[2] = biological target: T1, RNA polymerase II (Mus musculus); test: Inhibition of RNA polymerase II in mouse B16-F1 migrating cells assessed as fold change in Sh3bgrl3-RNA stability at 0.1 mM measured by […] analysis relative to control cells
[3] = biological target: T1, RNA polymerase II (Mus musculus); test: Inhibition of RNA polymerase II in mouse B16-F1 migrating cells assessed as fold change in AU019823-RNA stability at 0.1 mM measured by […] analysis relative to control cells
[4] = biological target: T1, RNA polymerase II (Mus musculus); test: Inhibition of RNA polymerase II in mouse B16-F1 migrating cells assessed as fold change in Brd2-RNA stability at 0.1 mM measured by […] analysis relative to control cells
[5] = biological target: T1, RNA polymerase II (Mus musculus); test: Inhibition of RNA polymerase II in mouse B16-F1 migrating cells assessed as fold change in Nelfe-RNA stability at 0.1 mM measured by ChIP-seq analysis relative to control cells
[6] = biological target: T1, RNA polymerase II (Mus musculus); test: Inhibition of RNA polymerase II in mouse B16-F1 migrating cells assessed as fold change in Dpy19l4-RNA stability at 0.1 mM measured by ChIP-seq analysis relative to control cells
[7] = biological target: T1, RNA polymerase II (Mus musculus); test: Inhibition of RNA polymerase II in mouse B16-F1 migrating cells assessed as fold change in Cdk5rap3-RNA stability at 0.1 mM measured by […] analysis relative to control cells
Summary of the method: (§1)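 Mouse B16-F1 melanoma cells grown to confluence on fibronectin in DMEM/10% FCS at 37 °C, 7% CO2. Migration induced by multiple scratches and 3 h incubation; unscratched controls. DRB 0.1 mM added 3 h before lysis. RNA from poly A-selected mRNA was sequenced (RNA-seq, three replicates per DRB group). Fold change computed for DRB-treated migrating vs DRB-treated control cells; cutoffs fold change >1.3, FDR <0.05.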

[8] = biological target: T1, RNA polymerase II (Mus musculus); test: Inhibition of RNA polymerase II in mouse B16-F1 migrating cells assessed as fold change in Rps15-RNA stability at 0.1 mM measured by […] analysis relative to control cells
[9] = biological target: T1, RNA polymerase II (Mus musculus); test: Inhibition of RNA polymerase II in mouse B16-F1 migrating cells assessed as fold change in Mastl-RNA stability at 0.1 mM measured by ChIP-seq analysis relative to control cells
[10] = biological target: T1, RNA polymerase II (Mus musculus); test: Inhibition of RNA polymerase II in mouse B16-F1 migrating cells assessed as fold change in Vegfa-RNA stability at 0.1 mM measured by […] analysis relative to control cells
[11] = biological target: T1, RNA polymerase II (Mus musculus); test: Inhibition of RNA polymerase II in mouse B16-F1 migrating cells assessed as fold change in G6pc3-RNA stability at 0.1 mM measured by ChIP-seq analysis relative to control cells; summary of the method: as §1
[12] = biological target: Histone-lysine N-methyltransferase EZH2 (Mus musculus) (UniProt Q61188); test: Inhibition of EZH2 in mouse B16-F1 migrating cells assessed as fold change in H3K27me3-independent regulated Ltbp1-mRNA expression at 3 uM measured by […] analysis relative to control cells
Summary of the method: (§2)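 Confluent B16-F1 cells on fibronectin-coated plates were scratched at multiple sites, washed once with DMEM and left to migrate 3 h in growth medium (37 °C, 7% CO2); unscratched cells served as control. GSK343 (3 µM) was added 3 h before lysis. Poly A mRNA was sequenced (RNA-seq), with 5 replicates for untreated and 3 for treated cells. Differential expression was called by linear model with batch correction, at FDR <0.05 and fold change ≥1.3.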

[13] = biological target: Histone-lysine N-methyltransferase EZH2 (Mus musculus) (UniProt Q61188); test: Inhibition of EZH2 in mouse B16-F1 migrating cells assessed as fold change in H3K27me3-buffered regulated Hs3st1-mRNA expression at 3 uM measured by […] analysis relative to control cells
Summary of the method: (§3)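 Confluent B16-F1 cells on fibronectin-coated plates, cultured at 37 °C and 7% CO2, were scratched at multiple sites to induce migration. They were then held 3 h in growth medium containing 3 µM GSK343, with the inhibitor added 3 h before lysis. Unscratched cells served as controls. Poly A mRNA was analysed by RNA-seq (n=3 GSK343, n=5 controls). Linear models removed batch effects, and buffered genes were those altered only under GSK343 (FDR <0.05, fold change >1.3).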

[14] = biological target: Histone-lysine N-methyltransferase EZH2 (Mus musculus) (UniProt Q61188); test: Inhibition of EZH2 in mouse B16-F1 migrating cells assessed as fold change in H3K27me3-independent regulated Cep152-mRNA expression at 3 uM measured by ChIP-seq analysis relative to control cells; summary of the method: as §2
[15] = biological target: Histone-lysine N-methyltransferase EZH2 (Mus musculus) (UniProt Q61188); test: Inhibition of EZH2 in mouse B16-F1 migrating cells assessed as fold change in H3K27me3-independent regulated Hells-mRNA expression at 3 uM measured by […] analysis relative to control cells; summary of the method: as §2
[16] = biological target: Histone-lysine N-methyltransferase EZH2 (Mus musculus) (UniProt Q61188); test: Inhibition of EZH2 in mouse B16-F1 migrating cells assessed as fold change in H3K27me3-buffered regulated Sltm-mRNA expression at 3 uM measured by ChIP-seq analysis relative to control cells; summary of the method: as §2
[17] = biological target: Histone-lysine N-methyltransferase EZH2 (Mus musculus) (UniProt Q61188); test: Inhibition of EZH2 in mouse B16-F1 migrating cells assessed as fold change in H3K27me3-independent regulated Serpinb8-mRNA expression at 3 uM measured by […] analysis relative to control cells; summary of the method: as §2
[18] = biological target: Histone-lysine N-methyltransferase EZH2 (Mus musculus) (UniProt Q61188); test: Inhibition of EZH2 in mouse B16-F1 migrating cells assessed as fold change in H3K27me3-buffered regulated Pltp-mRNA expression at 3 uM measured by […] analysis relative to control cells; summary of the method: as §3
[19] = biological target: Histone-lysine N-methyltransferase EZH2 (Mus musculus) (UniProt Q61188); test: Inhibition of EZH2 in mouse B16-F1 migrating cells assessed as fold change in H3K27me3-buffered regulated Hdac10-mRNA expression at 3 uM measured by […] analysis relative to control cells; summary of the method: as §3
[20] = biological target: Histone-lysine N-methyltransferase EZH2 (Mus musculus) (UniProt Q61188); test: Inhibition of EZH2 in mouse B16-F1 migrating cells assessed as fold change in H3K27me3-buffered regulated Slc26a2-mRNA expression at 3 uM measured by […] analysis relative to control cells; summary of the method: as §2
[21] = biological target: Histone-lysine N-methyltransferase EZH2 (Mus musculus) (UniProt Q61188); test: Inhibition of EZH2 in mouse B16-F1 migrating cells assessed as fold change in H3K27me3-buffered regulated Gm28989-mRNA expression at 3 uM measured by […] analysis relative to control cells; summary of the method: as §3
[22] = biological target: Histone-lysine N-methyltransferase EZH2 (Mus musculus) (UniProt Q61188); test: Inhibition of EZH2 in mouse B16-F1 migrating cells assessed as fold change in H3K27me3-independent regulated Selenbp1-mRNA expression at 3 uM measured by […] analysis relative to control cells; summary of the method: as §2
[23] = biological target: Histone-lysine N-methyltransferase EZH2 (Mus musculus) (UniProt Q61188); test: Inhibition of EZH2 in mouse B16-F1 migrating cells assessed as fold change in H3K27me3-dependent regulated Pxdc1-mRNA expression at 3 uM measured by […] analysis relative to control cells; summary of the method: as §2
[24] = biological target: Histone-lysine N-methyltransferase EZH2 (Mus musculus) (UniProt Q61188); test: Inhibition of EZH2 in mouse B16-F1 migrating cells assessed as fold change in H3K27me3-buffered regulated Map3k20-mRNA expression at 3 uM measured by ChIP-seq analysis relative to control cells; summary of the method: as §3

Histone-lysine N-methyltransferase EZH2 (Mus musculus), sequence (Q61188 whole entry): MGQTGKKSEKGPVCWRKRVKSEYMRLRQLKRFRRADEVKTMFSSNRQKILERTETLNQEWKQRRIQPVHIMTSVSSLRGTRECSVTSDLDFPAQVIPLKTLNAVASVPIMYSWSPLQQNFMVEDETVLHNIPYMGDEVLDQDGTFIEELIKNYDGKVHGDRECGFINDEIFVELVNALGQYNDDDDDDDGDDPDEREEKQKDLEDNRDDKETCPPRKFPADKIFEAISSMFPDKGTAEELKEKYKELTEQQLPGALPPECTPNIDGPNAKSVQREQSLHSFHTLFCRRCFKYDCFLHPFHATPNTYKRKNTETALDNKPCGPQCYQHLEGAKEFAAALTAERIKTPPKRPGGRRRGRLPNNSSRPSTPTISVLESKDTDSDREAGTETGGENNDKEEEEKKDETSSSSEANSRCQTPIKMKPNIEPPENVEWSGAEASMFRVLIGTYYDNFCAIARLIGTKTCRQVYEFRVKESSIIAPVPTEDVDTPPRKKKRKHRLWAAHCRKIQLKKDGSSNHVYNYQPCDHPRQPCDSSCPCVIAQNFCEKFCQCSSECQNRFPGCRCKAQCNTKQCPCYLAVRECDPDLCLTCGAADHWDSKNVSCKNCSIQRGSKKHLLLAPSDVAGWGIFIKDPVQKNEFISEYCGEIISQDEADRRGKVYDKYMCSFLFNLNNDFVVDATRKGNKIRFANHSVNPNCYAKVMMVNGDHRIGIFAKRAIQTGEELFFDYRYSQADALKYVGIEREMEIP

In the case of OC[C@H]1O[C@@H](n2cnc3cc(Cl)c(Cl)cc32)[C@H](O)[C@@H]1O, the log2FC [1] is reported as -0.51, the log2FC [2] is reported as 0.55 and the log2FC [3] is reported as -0.59. It also gave a log2FC [4] of -0.66, a log2FC [5] of 0.39 and a log2FC [6] of -0.58. The log2FC [7] was 0.49, the log2FC [8] was 0.53 and the log2FC [9] was -0.74. For the same molecule, the log2FC [10] was 0.67 and the log2FC [11] was 0.51.
Work on CCCc1cc(C)[nH]c(=O)c1CNC(=O)c1cc(-c2ccnc(N3CCN(C)CC3)c2)cc2c1cnn2C(C)C yielded a log2FC [12] of 1.19, a log2FC [13] of 0.78 and a log2FC [14] of -0.48. For the same molecule, the log2FC [15] was -0.45, the log2FC [16] was -0.45 and the log2FC [17] was 0.81. For the same molecule, the log2FC [18] was 0.39, the log2FC [19] was -0.44 and the log2FC [20] was 0.38. For the same molecule, the log2FC [21] was 1.08, the log2FC [22] was 1.01 and the log2FC [23] was -0.09. The log2FC [24] was -0.41.
